According to ChEMBL document CHEMBL3286267, “Discovery of MK-4409, a Novel Oxazole FAAH Inhibitor for the Treatment of Inflammatory and Neuropathic Pain” (ACS Med Chem Lett, 2014):
Activity calls are given as the source filed them. The calls are words filed in the database; no cut-off is given here.

Tests used:
Rattus norvegicus [1] = test: Toxicity in Harlan rat assessed as motor impairment at 3 mg/kg, po by rotarod test; assay type: organism-based; parameters: dose 3 mg/kg, route oral; conditions: in vivo
[2] = Plasma concentration in Sprague-Dawley rat at 30 mg/kg/day, po measured after 3 hrs on day 2; assay type: ADME, organism-based; parameters: route oral
How it was run: (§1)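 Chronic paradigm in the CFA inflammatory pain model in rats (intraplantar complete Freund's adjuvant in the hind paw). Daily oral dosing continued for up to 10 days, with a pan CB agonist run for comparison. Allodynia was followed over the days. Plasma exposures were sampled at 3 and 24 h after dosing at 30 mg/kg.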

[3] = Fraction unbound in rhesus monkey plasma; assay type: ADME, cell-free, Macaca mulatta
[4] = Plasma concentration in Sprague-Dawley rat at 30 mg/kg/day, po measured after 24 hrs on day 10; assay type: ADME, organism-based; parameters: route oral; how it was run: as §1
[5] = Plasma concentration in Sprague-Dawley rat at 30 mg/kg/day, po measured after 24 hrs on day 8; assay type: ADME, organism-based; parameters: route oral; how it was run: as §1
[6] = Plasma concentration in Sprague-Dawley rat at 30 mg/kg/day, po measured after 3 hrs on day 10; assay type: ADME, organism-based; parameters: route oral; how it was run: as §1
[7] = target: Voltage-gated inwardly rectifying potassium channel KCNH2 (Homo sapiens, UniProt Q12809); test: Displacement of [35S]MK-499 from human ERG
How it was run: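 hERG K+ channel binding assay measuring displacement of the radiolabelled channel blocker [35S]MK-499. Values are averages of at least three duplicates.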

[8] = Plasma concentration in Sprague-Dawley rat at 30 mg/kg/day, po measured after 24 hrs on day 2; assay type: ADME, organism-based; parameters: route oral; how it was run: as §1
[9] = Volume of distribution at steady state in rat at 1 mg/kg, iv and 2 mg/kg, po; assay type: ADME, organism-based; conditions: in vivo, read-out: Vdss
How it was run: (§2)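 Rat PK given 1 mg/kg iv in DMSO/PEG400/H2O 20/60/20 and 2 mg/kg po in either Imwitor/Tween 1/1 or PEG400/Tween80/H2O 40/10/50. Half-life, clearance, volume of distribution, dose-normalized AUC (AUCN) and oral bioavailability were derived.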

[10] = Plasma concentration in Sprague-Dawley rat at 30 mg/kg/day, po measured after 3 hrs on day 3; assay type: ADME, organism-based; parameters: route oral; how it was run: as §1
[11] = target: T1, Fatty-acid amide hydrolase 1 (Homo sapiens, UniProt O00519); test: Inhibition of human FAAH lysate using AMCAA as substrate by fluorescence assay
T1 sequence (O00519 whole entry): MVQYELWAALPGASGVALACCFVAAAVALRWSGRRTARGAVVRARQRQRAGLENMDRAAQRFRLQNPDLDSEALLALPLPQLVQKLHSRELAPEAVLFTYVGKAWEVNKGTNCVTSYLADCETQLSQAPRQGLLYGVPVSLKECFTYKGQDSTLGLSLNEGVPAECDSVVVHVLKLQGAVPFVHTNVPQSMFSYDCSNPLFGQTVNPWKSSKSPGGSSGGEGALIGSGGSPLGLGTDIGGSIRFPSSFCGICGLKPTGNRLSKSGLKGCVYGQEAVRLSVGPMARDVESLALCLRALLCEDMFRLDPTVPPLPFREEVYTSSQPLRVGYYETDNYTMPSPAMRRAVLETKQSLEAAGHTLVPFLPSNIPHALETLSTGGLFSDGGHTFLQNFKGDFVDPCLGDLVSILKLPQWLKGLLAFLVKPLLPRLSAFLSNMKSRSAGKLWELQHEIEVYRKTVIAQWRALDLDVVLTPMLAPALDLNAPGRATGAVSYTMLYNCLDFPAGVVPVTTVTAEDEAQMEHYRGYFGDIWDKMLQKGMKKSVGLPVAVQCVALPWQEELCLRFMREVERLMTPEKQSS
How it was run: (§3)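 In vitro assays, with values reported as the average of at least three duplicates.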

[12] = Half life in rat at 1 mg/kg, iv and 2 mg/kg, po; assay type: ADME, organism-based; conditions: in vivo; how it was run: as §2
[13] = target: T2, Fatty-acid amide hydrolase 1 (Rattus norvegicus, UniProt P97612); test: Inhibition of rat FAAH lysate using AMCAA as substrate by fluorescence assay; how it was run: as §3
T2 sequence (P97612 whole entry): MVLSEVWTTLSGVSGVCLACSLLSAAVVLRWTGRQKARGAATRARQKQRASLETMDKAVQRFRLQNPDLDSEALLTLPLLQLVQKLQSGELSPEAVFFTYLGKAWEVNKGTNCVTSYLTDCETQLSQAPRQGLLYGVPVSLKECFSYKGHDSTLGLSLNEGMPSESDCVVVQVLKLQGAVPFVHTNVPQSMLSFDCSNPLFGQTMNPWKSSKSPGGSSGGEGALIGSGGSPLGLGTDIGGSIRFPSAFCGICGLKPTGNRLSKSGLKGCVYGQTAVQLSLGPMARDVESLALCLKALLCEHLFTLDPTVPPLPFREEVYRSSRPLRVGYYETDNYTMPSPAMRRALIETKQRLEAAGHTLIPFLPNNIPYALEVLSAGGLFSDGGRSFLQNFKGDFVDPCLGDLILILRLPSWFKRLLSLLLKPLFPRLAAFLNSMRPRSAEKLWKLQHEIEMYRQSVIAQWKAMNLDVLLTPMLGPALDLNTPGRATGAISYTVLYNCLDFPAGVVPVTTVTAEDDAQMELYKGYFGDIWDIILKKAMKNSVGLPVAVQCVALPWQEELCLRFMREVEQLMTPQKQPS

[14] = Fraction unbound in dog plasma; assay type: ADME, cell-free, Canis lupus familiaris
[15] = Bioavailability in rat at 1 mg/kg, iv and 2 mg/kg, po; assay type: ADME, organism-based; conditions: in vivo; how it was run: as §2
Rattus norvegicus [16] = test: Analgesic activity in Sprague-Dawley rat complete Freund's adjuvant-induced inflammatory pain model assessed as reversal of mechanical allodynia at 30 mg/kg, po single dose measured after 3 hrs; assay type: functional
How it was run: (§4)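 Inflammatory pain induced in rats by intraplantar injection of complete Freund's adjuvant into the hind paw. Mechanical allodynia was assessed at 1 and 3 h after a single oral dose. For each rat, percent reversal = (postdose – predose)/(preinjury – predose), averaged over n = 6.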

[17] = Plasma concentration in Sprague-Dawley rat at 30 mg/kg/day, po measured after 24 hrs on day 5; assay type: ADME, organism-based; parameters: route oral; how it was run: as §1
[18] = Inhibition of human vesicular monoamine transporter; how it was run: as §3
[19] = Plasma concentration in Sprague-Dawley rat at 30 mg/kg/day, po measured after 3 hrs on day 5; assay type: ADME, organism-based; parameters: route oral; how it was run: as §1
[20] = Plasma concentration in Sprague-Dawley rat at 30 mg/kg/day, po measured after 24 hrs on day 3; assay type: ADME, organism-based; parameters: route oral; how it was run: as §1
[21] = Plasma concentration in Sprague-Dawley rat at 30 mg/kg/day, po measured after 3 hrs on day 8; assay type: ADME, organism-based; parameters: route oral; how it was run: as §1
[22] = Plasma concentration in Sprague-Dawley rat at 30 mg/kg/day, po measured after 24 hrs on day 9; assay type: ADME, organism-based; parameters: route oral; how it was run: as §1
[23] = Fraction unbound in rat plasma; assay type: ADME, cell-free
[24] = Clearance in rat at 1 mg/kg, iv and 2 mg/kg, po; assay type: ADME, organism-based; conditions: in vivo; how it was run: as §2
Rattus norvegicus [25] = test: Analgesic activity in Sprague-Dawley rat complete Freund's adjuvant-induced inflammatory pain model assessed as reversal of mechanical allodynia at 30 mg/kg/day, po measured up to 10 days; assay type: functional, organism-based; how it was run: as §1
Rattus norvegicus [26] = test: Antiallodynic activity in Harlan rat spinal nerve ligation model of neuropathic pain assessed as reversal of allodynia at 3 mg/kg, po; assay type: functional
Rattus norvegicus [27] = test: Analgesic activity in Sprague-Dawley rat complete Freund's adjuvant-induced inflammatory pain model assessed as reversal of mechanical allodynia at 30 mg/kg, po single dose measured after 1 hr; assay type: functional; how it was run: as §4
[28] = Plasma concentration in Sprague-Dawley rat at 30 mg/kg/day, po measured after 3 hrs on day 9; assay type: ADME, organism-based; parameters: route oral; how it was run: as §1
Rattus norvegicus [29] = test: Dose normalized AUC in rat at 1 mg/kg, iv and 2 mg/kg, po; assay type: ADME, organism-based; conditions: in vivo; how it was run: as §2
[30] = Plasma concentration in Sprague-Dawley rat at 30 mg/kg/day, po measured after 3 hrs on day 1; assay type: ADME, organism-based; parameters: route oral; how it was run: as §1
[31] = Fraction unbound in human plasma; assay type: ADME, cell-free
Rattus norvegicus [32] = test: Analgesic activity in Sprague-Dawley rat complete Freund's adjuvant-induced inflammatory pain model assessed as reversal of mechanical allodynia at 10 mg/kg, po single dose measured after 3 hrs; assay type: functional; how it was run: as §4
Rattus norvegicus [33] = test: Analgesic activity in Sprague-Dawley rat complete Freund's adjuvant-induced inflammatory pain model assessed as reversal of mechanical allodynia at 10 mg/kg, po single dose measured after 1 hr; assay type: functional; how it was run: as §4
Rattus norvegicus [34] = test: Analgesic activity in Sprague-Dawley rat complete Freund's adjuvant-induced inflammatory pain model assessed as reversal of mechanical allodynia at 2 mg/kg/day, ip measured up to 5 days; assay type: functional, organism-based
How it was run: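 Inflammatory pain induced in rats by intraplantar injection of complete Freund's adjuvant into the hind paws. Mechanical allodynia was followed under a chronic repeated-dosing paradigm across several days to check for loss of antinociception (tachyphylaxis).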

[35] = Clearance in rat at 1 mg/kg, iv and 1 to 2 mg/kg, po; assay type: ADME, organism-based; conditions: in vivo; how it was run: as §2
Rattus norvegicus [36] = test: Dose normalized AUC in rat at 1 mg/kg, iv and 1 to 2 mg/kg, po; assay type: ADME, organism-based; conditions: in vivo; how it was run: as §2
[37] = Bioavailability in rat at 1 mg/kg, iv and 1 to 2 mg/kg, po; assay type: ADME, organism-based; conditions: in vivo; how it was run: as §2
[38] = Volume of distribution at steady state in rat at 1 mg/kg, iv and 1 to 2 mg/kg, po; assay type: ADME, organism-based; conditions: in vivo, read-out: Vdss; how it was run: as §2
[39] = Half life in rat at 1 mg/kg, iv and 1 to 2 mg/kg, po; assay type: ADME, organism-based; conditions: in vivo; how it was run: as §2
Rattus norvegicus [40] = test: Antiallodynic activity in Harlan rat spinal nerve ligation model of neuropathic pain assessed as reversal of allodynia at 21 mg/kg, po; assay type: functional, organism-based; parameters: dose 21 mg/kg
How it was run: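 Rat spinal nerve ligation model of neuropathic pain, scored as percent reversal of allodynia after dosing. A rota-rod test run alongside served as a counterscreen for motor impairment.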

Voltage-gated inwardly rectifying potassium channel KCNH2, sequence (Q12809 whole entry): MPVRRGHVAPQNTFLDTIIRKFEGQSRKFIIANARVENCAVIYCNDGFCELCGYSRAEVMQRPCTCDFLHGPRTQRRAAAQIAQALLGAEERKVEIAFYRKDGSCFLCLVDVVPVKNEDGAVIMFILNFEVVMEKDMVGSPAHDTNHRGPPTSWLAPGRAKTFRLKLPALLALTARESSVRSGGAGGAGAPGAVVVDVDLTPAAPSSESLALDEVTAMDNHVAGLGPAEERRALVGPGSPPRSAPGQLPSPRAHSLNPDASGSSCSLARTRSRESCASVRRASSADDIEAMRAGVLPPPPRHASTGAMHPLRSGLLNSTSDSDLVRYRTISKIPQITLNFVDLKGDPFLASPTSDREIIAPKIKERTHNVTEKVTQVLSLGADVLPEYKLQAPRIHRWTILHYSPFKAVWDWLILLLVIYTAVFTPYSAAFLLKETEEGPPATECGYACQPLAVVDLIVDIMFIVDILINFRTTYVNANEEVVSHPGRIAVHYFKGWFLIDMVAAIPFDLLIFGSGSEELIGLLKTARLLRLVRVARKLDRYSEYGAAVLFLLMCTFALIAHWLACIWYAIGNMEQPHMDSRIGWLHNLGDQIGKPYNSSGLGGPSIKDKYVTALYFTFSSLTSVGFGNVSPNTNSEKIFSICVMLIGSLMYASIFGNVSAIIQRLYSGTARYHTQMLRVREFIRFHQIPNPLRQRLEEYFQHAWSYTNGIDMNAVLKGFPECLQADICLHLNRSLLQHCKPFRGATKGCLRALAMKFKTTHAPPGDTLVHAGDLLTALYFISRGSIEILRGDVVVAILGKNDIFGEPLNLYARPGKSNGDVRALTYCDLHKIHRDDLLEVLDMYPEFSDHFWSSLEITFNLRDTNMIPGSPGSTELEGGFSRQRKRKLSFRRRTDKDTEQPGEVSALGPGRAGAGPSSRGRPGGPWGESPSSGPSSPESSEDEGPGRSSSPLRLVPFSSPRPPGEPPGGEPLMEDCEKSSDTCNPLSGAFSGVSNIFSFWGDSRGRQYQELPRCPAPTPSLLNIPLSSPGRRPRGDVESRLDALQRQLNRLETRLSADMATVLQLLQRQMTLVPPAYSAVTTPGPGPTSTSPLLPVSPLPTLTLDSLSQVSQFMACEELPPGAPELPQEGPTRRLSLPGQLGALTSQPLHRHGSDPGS

In the case of `CC(C)(O)c1ccc(-c2nc(-c3ccc(F)cc3)oc2Sc2ccc(Cl)cn2)cn1`, the Activity (Rattus norvegicus [1]) is reported as “Non-toxic”, the concentration at 3 h [2] is reported as 8 µM and the fraction unbound [3] is reported as 0.008. It also gave a concentration at 24 h [4] of 7.9 µM, a concentration at 24 h [5] of 7.3 µM and a concentration at 3 h [6] of 14.2 µM. It also gave a Ki [7] of 1250 nM, a concentration at 24 h [8] of 2.1 µM and a Vd [9] of 6.2 L/kg. For the same compound, the concentration at 3 h [10] was 11.9 µM, the IC50 [11] was 11 nM and the half-life [12] was 4.3 h. The IC50 [13] was 11 nM, the fraction unbound [14] was 0.012 and the bioavailability [15] was 120%. It also gave an Activity (Rattus norvegicus [16]) of 71%, a concentration at 24 h [17] of 6.5 µM and an EC50 [18] of over 20000 nM. The concentration at 3 h [19] was 13.2 µM, the concentration at 24 h [20] was 4.1 µM and the concentration at 3 h [21] was 12.2 µM. It also gave a concentration at 24 h [22] of 8.3 µM, a fraction unbound [23] of 0.029 and a clearance [24] of 20 mL/min/kg. The Activity (Rattus norvegicus [25]) was “Active”, the inhibition in vivo at 3 mg/kg (Rattus norvegicus [26]) was 50% and the Activity (Rattus norvegicus [27]) was 70%. For the same compound, the concentration at 3 h [28] was 13.7 µM, the AUC/dose (Rattus norvegicus [29]) was 2.2 µM·kg·h/mg and the concentration at 3 h [30] was 5.4 µM. For the same compound, the fraction unbound [31] was 0.016, the Activity (Rattus norvegicus [32]) was 51% and the Activity (Rattus norvegicus [33]) was 49%.
For `Cc1c(C(=O)c2cccc3ccccc23)c2cccc3c2n1[C@H](CN1CCOCC1)CO3`, the Activity (Rattus norvegicus [34]) was “inactive”.
`Clc1ccc(Sc2cn(-c3ccccc3)nc2-c2ccc3c(c2)OCCO3)cc1` showed a Ki [7] of over 30000 nM, an IC50 [11] of 27 nM and an IC50 [13] of 8 nM.
`CC(C)(O)c1cnc(-c2nn(-c3ccc(F)cc3)cc2Sc2ccc(Cl)cc2)cn1` gave a clearance [35] of 33.8 mL/min/kg, an AUC/dose (Rattus norvegicus [36]) of 1.07 µM·kg·h/mg and a bioavailability [37] of 96%. The Ki [7] was 740 nM, the Vd [38] was 15.8 L/kg and the half-life [39] was 4.9 h. For the same compound, the IC50 [11] was 32 nM, the IC50 [13] was 10 nM and the Activity (Rattus norvegicus [16]) was 40%. For the same compound, the EC50 [18] was 1160 nM, the Activity (Rattus norvegicus [27]) was 58% and the Activity (Rattus norvegicus [32]) was 38%. It also gave an Activity (Rattus norvegicus [33]) of 42%.
With `NC(=O)c1cccc(-c2cccc(OC(=O)NC3CCCCC3)c2)c1` the Activity (Rattus norvegicus [40]) was “Active”.
